Converted amounts (≈) assume the structure as drawn.
Legend:
[1] = Total clearance was determined in rat at 10 mg/kg intraperitoneal dosage; format: ADME, organism-based; set-up: dose 10 mg/kg, route intraperitoneal; conditions: in vivo, ip, read-out: Clearance (converted)
Procedure, shortened: (§1)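 Fasted male Wistar rats (180–230 g) given the drug ip in carboxymethyl cellulose. Plasma and urine extracted with CHCl₃ from citrate buffer pH 6.2 with internal standard. Analysis by reverse-phase C-18 HPLC, 0.1% AcOH/MeOH gradient, 245 nm UV. Urinary clearance and total clearance derived as pharmacokinetic parameters.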

[2] = Urinary clearance was determined in rat at 25 mg/kg os dosage; format: ADME, organism-based; set-up: dose 25 mg/kg; conditions: urine, po, read-out: CL_renal (converted)
Procedure, shortened: (§2)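 Fasted male Wistar rats (180–230 g) dosed orally, suspended in carboxymethyl cellulose. Plasma and urine assayed by HPLC: sample plus internal standard and citrate buffer (0.1 M, pH 6.2), extracted into CHCl₃, dried, redissolved in MeOH. Separation on C-18 with 0.1% AcOH/MeOH gradient, UV detection at 245 nm.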

Homo sapiens = assay: Urinary clearance was determined at 100 mg/kg oral dosage in human; format: ADME, organism-based, Urine; set-up: dose 100 mg/kg, route oral; conditions: in vivo
Procedure, shortened: (§3)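 Four healthy volunteers of both sexes took oral capsules (100 mg units) at three dose levels. Venous blood drawn into heparinized tubes and plasma obtained by low-speed centrifugation. Urine collected. Unchanged drug in plasma and urine determined by C-18 HPLC after CHCl₃ extraction, with UV detection at 245 nm.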

[3] = Peak plasma concentration at a dose of 20 mg/kg, oral route in monkey (Macaca fascicularis) suspended in carboxymethyl cellulose (CMC);Range is between (5.5-6); format: ADME, organism-based; set-up: dose 20 mg/kg, route oral; conditions: cynomolgus monkey, read-out: Activity
Procedure, shortened: (§4)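 Four male beagle dogs or two Macaca fascicularis monkeys dosed orally, suspended in carboxymethyl cellulose. Venous blood collected into heparinized tubes and plasma separated by low-speed centrifugation. Urine gathered in metabolic cages. Unchanged drug measured by C-18 HPLC (extraction, UV 245 nm).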

[4] = Peak plasma concentration at a dose of 25 mg/kg, os route in rat suspended in carboxymethyl cellulose (CMC); format: ADME, organism-based; set-up: dose 25 mg/kg; conditions: po, read-out: Activity; procedure, shortened: as §2
[5] = Half life period was determined for the compound at 20 mg/kg concentration, oral route in monkey (Macaca fascicularis); format: ADME, organism-based; set-up: dose 20 mg/kg, route oral; conditions: cynomolgus monkey, in vivo; procedure, shortened: as §4
Rattus norvegicus = assay: Volume of distribution at a dose of 25 mg/kg, intraperitoneal route in rat suspended in carboxymethyl cellulose (CMC); format: ADME, organism-based; set-up: dose 25 mg/kg, route intraperitoneal; conditions: in vivo, ip; procedure, shortened: as §1
[6] = Time taken for peak plasma concentration at a dose of 100 mg/kg, os route in rat suspended in carboxymethyl cellulose (CMC); format: ADME, organism-based; set-up: dose 100 mg/kg; conditions: po; procedure, shortened: as §2
[7] = Time taken for peak plasma concentration at a dose of 20 mg/kg, oral route in dog(beagle) suspended in carboxymethyl cellulose (CMC); format: ADME, organism-based, Canis lupus familiaris; set-up: dose 20 mg/kg, route oral; procedure, shortened: as §4
[8] = Half life period was determined for the compound at 10 mg/kg concentration, intraperitoneal route; conditions: in vivo, ip
[9] = Half life period was determined for the compound at 100 mg/kg concentration, os route; conditions: in vivo, po
[10] = Urinary excretion for the compound was evaluated as percent dose excreted at 50 mg/kg os dosage; format: ADME, organism-based; set-up: dose 50 mg/kg; conditions: urine, po; procedure, shortened: as §2
[11] = Urinary excretion for the compound was evaluated as percent dose excreted at 10 mg/kg intraperitoneal dosage; format: ADME, organism-based; set-up: dose 10 mg/kg, route intraperitoneal; conditions: urine, ip; procedure, shortened: as §1
[12] = Peak plasma concentration at a dose of 100 mg/kg, oral route in human; format: ADME, organism-based; set-up: dose 100 mg/kg, route oral; conditions: read-out: Activity; procedure, shortened: as §3
[13] = Peak plasma concentration at a dose of 20 mg/kg, oral route in dog(beagle) suspended in carboxymethyl cellulose (CMC); format: ADME, organism-based, Canis lupus familiaris; set-up: dose 20 mg/kg, route oral; conditions: read-out: Activity; procedure, shortened: as §4
[14] = Urinary excretion for the compound was evaluated as percent dose excreted at 25 mg/kg intraperitoneal dosage; format: ADME, organism-based; set-up: dose 25 mg/kg, route intraperitoneal; conditions: urine, ip; procedure, shortened: as §1
[15] = Urinary excretion for the compound was evaluated as percent dose excreted at 100 mg/kg oral dosage in human; format: ADME, organism-based; set-up: dose 100 mg/kg, route oral; conditions: urine; procedure, shortened: as §3
[16] = Time taken for peak plasma concentration at a dose of 400 mg/kg, oral route in human; format: ADME, organism-based; set-up: dose 400 mg/kg, route oral; procedure, shortened: as §3
[17] = Time taken for peak plasma concentration at a dose of 50 mg/kg, os route in rat suspended in carboxymethyl cellulose (CMC); format: ADME, organism-based; set-up: dose 50 mg/kg; conditions: po; procedure, shortened: as §2
[18] = Time taken for peak plasma concentration at a dose of 200 mg/kg, oral route in human; format: ADME, organism-based; set-up: dose 200 mg/kg, route oral; procedure, shortened: as §3
[19] = Total clearance was determined in rat at 25 mg/kg intraperitoneal dosage; format: ADME, organism-based; set-up: dose 25 mg/kg, route intraperitoneal; conditions: in vivo, ip, read-out: Clearance (converted); procedure, shortened: as §1
[20] = Tissue levels determined 1 hr after peroral dose of 50 mg/kg in liver; conditions: po
[21] = Urinary clearance was determined in rat at 25 mg/kg intraperitoneal dosage; format: ADME, organism-based; set-up: dose 25 mg/kg, route intraperitoneal; conditions: urine, ip, read-out: CL_renal (converted); procedure, shortened: as §1
Enterobacter cloacae = assay: In vitro antibacterial activity against clinical isolates of Enterobacter cloacae 041 (gram negative) by agar dilution assay.; format: functional
Procedure, shortened: (§5)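 Agar dilution on Isosensitest agar; compound incorporated by twofold serial dilution. Overnight broth cultures delivered by multipoint inoculator at 10⁵ CFU per point. Plates read after 18 h at 37 °C. MIC taken as the lowest concentration giving complete growth inhibition.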

Escherichia coli = assay: In vitro antibacterial activity against clinical isolates of Escherichia coli 15 (gram negative) by agar dilution assay.; format: functional; procedure, shortened: as §5
Klebsiella pneumoniae = assay: In vitro antibacterial activity against clinical isolates of Klebsiella pneumoniae-4 (gram negative) by agar dilution assay.; format: functional; procedure, shortened: as §5
[22] = Lethal dose after single iv administration to mouse was determined; format: toxicity, organism-based; conditions: in vivo
Staphylococcus aureus = assay: In vitro antibacterial activity against clinical isolates of Staphylococcus aureus 18773 (gram-positive) by agar dilution assay.; format: functional; procedure, shortened: as §5
[23] = Ratio of tissue (heart) levels to plasma levels after 1 hr of treatment; format: ADME
Procedure, shortened: (§6)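 Male Wistar rats received 50 mg/kg po and were killed at 1 and 15 h. Tissue homogenates and plasma extracted with CHCl₃ after adding internal standard and pH 6.2 citrate buffer. Drug quantified by C-18 HPLC with UV at 245 nm. Tissue level divided by plasma level.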

[24] = Ratio of tissue (kidney) levels to plasma levels after 15 hr of treatment; format: ADME; procedure, shortened: as §6
[25] = Ratio of AUC from os administration to AUC from ip administration at a dose of 25 mg/kg; format: ADME, organism-based; set-up: dose 25 mg/kg, route intraperitoneal; conditions: in vivo
Procedure, shortened: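 Fasted male Wistar rats (180–230 g), drug suspended in carboxymethyl cellulose, given orally or ip. Plasma (heparinized) and urine from metabolic cages were sampled at various times. The unchanged drug was measured by HPLC after CHCl3 extraction at pH 6.2 with an internal standard, on a C-18 column with an AcOH/MeOH gradient and UV detection at 245 nm. Interassay and intraassay variability was about 10%.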

[26] = Half life period was determined for the compound at 50 mg/kg concentration, os route; conditions: in vivo, po
[27] = Half life period was determined for the compound at 20 mg/kg concentration, oral route in dog(beagle); format: ADME, organism-based, Canis lupus familiaris; set-up: dose 20 mg/kg, route oral; conditions: in vivo; procedure, shortened: as §4
[28] = Tissue levels determined 1 hr after peroral dose of 50 mg/kg in kidney; conditions: po
[29] = Lethal dose after single iv administration to rat was determined; format: toxicity, organism-based; conditions: in vivo
Procedure, shortened: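 Male Wistar rats (130-150 g) were given single intravenous doses at no fewer than three levels. Deaths were counted over 14 days, and LD50 was calculated by the Litchfield and Wilcoxon method.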

[30] = Ratio of tissue (liver) levels to plasma levels after 15 hr of treatment; format: ADME; procedure, shortened: as §6
in vivo [31] = conditions: liver, po, 50 mg/kg
in vivo [32] = conditions: plasma, po, 50 mg/kg

CN1CCN(c2c(F)cc3c(=O)c(C(=O)O)cn4c3c2SCC4)CC1 [RUFLOXACIN]
CL/F [1]: 4.22 mL/min/kg
CL renal [2]: 1.21 mL/min/kg
CL_renal (Homo sapiens): 0.0933 mL/min/kg
Cmax [3]: 5500 ng/mL
Cmax [4]: 6000 ng/mL
half-life [5]: 50 h
Vd (Rattus norvegicus): 3 L/kg
Tmax [6]: 1 h
Tmax [7]: 4 h
half-life [8]: 9.9 h
half-life [9]: 8.7 h
dose excreted [10]: 16.7%
dose excreted [11]: 26%
Cmax [12]: 1870 ng/mL
Cmax [13]: 5700 ng/mL
dose excreted [14]: 22.2%
dose excreted [15]: 45%
Tmax [16]: 2 h
Tmax [17]: 1 h
Tmax [18]: 4 h
CL/F [19]: 4.18 mL/min/kg
concentration at 1 h [20]: 80000 ng/mL
CL renal [21]: 0.79 mL/min/kg
MIC (Enterobacter cloacae): < 0.39 µg/mL
MIC (Escherichia coli): 0.78 µg/mL (≈ 2.15 µM)
MIC (Klebsiella pneumoniae): < 0.39 µg/mL
LD50 [22]: 224 mg/kg
MIC (Staphylococcus aureus): 0.78 µg/mL (≈ 2.15 µM)
Kp at 1 h [23]: 3
Kp at 15 h [24]: 2.7
Ratio [25]: 0.85
half-life [26]: 8.7 h
half-life [27]: 12 h
concentration at 1 h [28]: 61000 ng/mL
LD50 [29]: 285 mg/kg
Kp at 15 h [30]: 3.7
concentration at 15 h (in vivo [31]): 11000 ng/mL
concentration at 15 h (in vivo [32]): 3000 ng/mL

Reference: ChEMBL document CHEMBL1123921, “Quinolonecarboxylic acids. 2. Synthesis and antibacterial evaluation of 7-oxo-2,3-dihydro-7H-pyrido[1,2,3-de][1,4]benzothiazine-6-carboxylic acids” (J Med Chem, 1987)
